{
  "source": "ChEMBL document CHEMBL1139438",
  "about": "“Synthesis of N3,5'-cyclo-4-(beta-D-ribofuranosyl)-vic-triazolo[4,5-b]pyridin-5-one, a novel compound with anti-hepatitis C virus activity” (J Med Chem, 2004)",
  "key": {"[1]": {"experiment": "Effective concentration required for 90% of antiviral activity against bovine viral diarrhoea virus", "type": "functional, Bovine viral diarrhea virus 1", "conditions": "Bovine viral diarrhea virus isolates and strains"}, "[2]": {"tested_on": "Respiratory syncytial virus", "experiment": "Effective concentration required for antiviral activity against respiratory syncytial virus", "type": "functional, organism-based", "conditions": "human respiratory syncytial virus"}, "[3]": {"experiment": "Concentration required for cytotoxic activity against african green monkey kidney MA-104 cell line was determined using neutral red method", "type": "functional", "conditions": "Cercopithecidae, MA104"}, "Vero [4]": {"tested_on": "Vero", "experiment": "Concentration required for cytotoxic activity against african green monkey kidney Vero cell line was determined using neutral red dye", "type": "functional", "conditions": "Chlorocebus sabaeus"}, "LLC-MK2": {"tested_on": "LLC-MK2", "experiment": "Concentration required for cytotoxic activity against rhesus monkey kidney LLC-MK2 cell line was determined using neutral red method", "type": "functional, Cercopithecidae", "conditions": "Macaca mulatta"}, "[5]": {"tested_on": "Human immunodeficiency virus", "experiment": "Effective concentration required for antiviral activity against human immunodeficiency virus", "type": "functional, organism-based", "conditions": "Human immunodeficiency virus 1"}, "Vero [6]": {"tested_on": "Vero", "experiment": "Concentration required for cytotoxic activity against african green monkey kidney Vero cell line was determined using MST dye", "type": "functional", "conditions": "Chlorocebus sabaeus", "method_in_brief": "(§1)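 Cytotoxicity was read with an MTS-dye cell proliferation assay and expressed as CC50 (µM).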"}, "CCRF-CEM": {"tested_on": "CCRF-CEM", "experiment": "Concentration required for cytotoxic activity against human T-cell lymphoma CEM cell line was determined using MST dye", "type": "functional", "method_in_brief": "as §1"}, "Huh-7 [7]": {"tested_on": "Huh-7", "experiment": "Effective concentration required for 90% reduction in subgenomic hepatitis C virus replicon RNA levels in Huh-7 cells after 96 hr of compound exposure", "type": "functional", "conditions": "Homo sapiens, Huh-7, 96 h", "method_in_brief": "(§2)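 HCV subgenomic replicon-bearing Huh-7 cells were seeded at 1000 cells/well in 96-well plates, with compound added immediately after seeding, and incubated for 96 h. Total cellular RNA was isolated. Replicon RNA and a ribosomal RNA internal control were amplified by single-step multiplex real-time RT-PCR. HCV RNA was normalized to rRNA by ΔΔCt and calibrated against the no-drug control. Recombinant interferon alpha-2a was the positive control.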"}, "Influenza B virus": {"tested_on": "Influenza B virus", "experiment": "Effective concentration required for antiviral activity against Influenza B virus", "type": "functional, organism-based"}, "PBMC": {"tested_on": "PBMC", "experiment": "Concentration required for cytotoxic activity against primary human peripheral blood mononuclear PBM cell line was determined using MST dye", "type": "functional", "method_in_brief": "as §1"}, "unidentified adenovirus": {"tested_on": "unidentified adenovirus", "experiment": "Effective concentration required for antiviral activity against adenovirus type 1", "type": "functional, organism-based, Human adenovirus 1"}, "Human alphaherpesvirus 1 [8]": {"tested_on": "Human alphaherpesvirus 1", "experiment": "Effective concentration required for antiviral activity against herpes simplex virus type 1"}, "A549": {"tested_on": "A549", "experiment": "Concentration required for cytotoxic activity against human lung carcinoma A-549 cell line using neutral red method", "type": "functional"}, "[9]": {"experiment": "Effective concentration required for antiviral activity against pinchinde virus", "type": "functional"}, "CV-1": {"tested_on": "CV-1", "experiment": "Concentration required for cytotoxic activity against african green monkey kidney CV-1 cell line was determined using neutral red method", "type": "functional, Cercopithecidae", "conditions": "Chlorocebus aethiops"}, "Hepatitis B virus [10]": {"tested_on": "Hepatitis B virus", "experiment": "Effective concentration required for antiviral activity against hepatitis B virus", "type": "functional, organism-based"}, "Hepatitis B virus [11]": {"tested_on": "Hepatitis B virus", "experiment": "Effective concentration required for 90% of antiviral activity against hepatitis B virus", "type": "functional"}, "Human rhinovirus sp.": {"tested_on": "Human rhinovirus sp.", "experiment": "Effective concentration required for antiviral activity against rhinovirus", "type": "functional, organism-based, Enterovirus"}, "[12]": {"tested_on": "Human immunodeficiency virus", "experiment": "Effective concentration required for 90% of antiviral activity against human immunodeficiency virus", "type": "functional", "conditions": "Human immunodeficiency virus 1"}, "Human alphaherpesvirus 1 [13]": {"tested_on": "Human alphaherpesvirus 1", "experiment": "Effective concentration required for 90% of antiviral activity against herpes simplex virus type 1"}, "Human respirovirus 3": {"tested_on": "Human respirovirus 3", "experiment": "Effective concentration required for antiviral activity against Parainfluenza virus", "type": "functional, organism-based"}, "HepG2": {"tested_on": "HepG2", "experiment": "Concentration required for cytotoxic activity against human hepatocellular carcinoma HepG2 cell line was determined using MST dye", "type": "functional", "method_in_brief": "as §1"}, "[14]": {"experiment": "Effective concentration required for antiviral activity against bovine viral diarrhoea virus", "type": "functional, Bovine viral diarrhea virus 1"}, "Huh-7 [15]": {"tested_on": "Huh-7", "experiment": "Effective concentration required for reduction in subgenomic hepatitis C virus replicon RNA levels in Huh-7 cells after 96 hr of compound exposure", "type": "functional, cell-based", "conditions": "Homo sapiens, Huh-7, 96 h", "method_in_brief": "as §2"}, "Yellow fever virus": {"tested_on": "Yellow fever virus", "experiment": "Effective concentration required for antiviral activity against yellow fever virus", "type": "functional, organism-based"}, "MDCK": {"tested_on": "MDCK", "experiment": "Concentration required for cytotoxic activity against madin darby canine kidney MDCK cell line was determined using neutral red method", "type": "functional", "conditions": "Canis lupus familiaris"}, "Measles morbillivirus": {"tested_on": "Measles morbillivirus", "experiment": "Effective concentration required for antiviral activity against measles virus", "type": "functional, organism-based"}, "[16]": {"experiment": "Effective concentration required for antiviral activity against west Nile virus", "type": "functional"}, "[17]": {"experiment": "Concentration required for cytotoxic activity against african green monkey kidney B-SC-1 cell line was determined using neutral red method", "type": "functional", "conditions": "Cercopithecidae, BSC-1"}, "KB": {"tested_on": "KB", "experiment": "Concentration required for cytotoxic activity against human epidermoid carcinoma of the nasopharynx KB cell line was determined using neutral red method", "type": "functional"}, "SK-MEL-28": {"tested_on": "SK-MEL-28", "experiment": "Concentration required for cytotoxic activity against human malignant melanoma SK-MEL-28 cell line was determined using MST dye", "type": "functional", "method_in_brief": "as §1"}, "Influenza A virus": {"tested_on": "Influenza A virus", "experiment": "Effective concentration required for antiviral activity against Influenza A virus", "type": "functional, organism-based"}, "[18]": {"experiment": "Effective concentration required for antiviral activity against punta toro A virus", "type": "functional"}, "Huh-7 [19]": {"tested_on": "Huh-7", "experiment": "Concentration required for cytotoxic activity against human hepatocellular carcinoma Huh-7 cell line was determined using MST dye", "type": "functional", "method_in_brief": "as §1"}},
  "data": [
    {"smiles": "O=c1ccc2nnn3c2n1C1O[C@H](C3)[C@@H](O)[C@H]1O", "values": [
      {"measurement": "EC90", "setting": "[1]", "result": "> 100", "unit": "µM"},
      {"measurement": "EC50", "setting": "[2]", "result": "> 100", "unit": "µM"},
      {"measurement": "CC50", "setting": "[3]", "result": "> 100", "unit": "µM"},
      {"measurement": "CC50", "setting": "Vero [4]", "result": "> 100", "unit": "µM"},
      {"measurement": "CC50", "setting": "LLC-MK2", "result": "> 100", "unit": "µM"},
      {"measurement": "EC50", "setting": "[5]", "result": "> 100", "unit": "µM"},
      {"measurement": "CC50", "setting": "Vero [6]", "result": "> 100", "unit": "µM"},
      {"measurement": "CC50", "setting": "CCRF-CEM", "result": 13.8, "unit": "µM"},
      {"measurement": "EC90", "setting": "Huh-7 [7]", "result": 79.8, "unit": "µM"},
      {"measurement": "EC50", "setting": "Influenza B virus", "result": 28, "unit": "µM"},
      {"measurement": "CC50", "setting": "PBMC", "result": "> 100", "unit": "µM"},
      {"measurement": "EC50", "setting": "unidentified adenovirus", "result": "> 100", "unit": "µM"},
      {"measurement": "EC50", "setting": "Human alphaherpesvirus 1 [8]", "result": "> 100", "unit": "µM"},
      {"measurement": "CC50", "setting": "A549", "result": "> 100", "unit": "µM"},
      {"measurement": "EC50", "setting": "[9]", "result": "> 100", "unit": "µM"},
      {"measurement": "CC50", "setting": "CV-1", "result": "> 100", "unit": "µM"},
      {"measurement": "EC50", "setting": "Hepatitis B virus [10]", "result": "> 100", "unit": "µM"},
      {"measurement": "EC90", "setting": "Hepatitis B virus [11]", "result": "> 100", "unit": "µM"},
      {"measurement": "EC50", "setting": "Human rhinovirus sp.", "result": "> 100", "unit": "µM"},
      {"measurement": "EC90", "setting": "[12]", "result": "> 100", "unit": "µM"},
      {"measurement": "EC90", "setting": "Human alphaherpesvirus 1 [13]", "result": "> 100", "unit": "µM"},
      {"measurement": "EC50", "setting": "Human respirovirus 3", "result": "> 100", "unit": "µM"},
      {"measurement": "CC50", "setting": "HepG2", "result": 74.4, "unit": "µM"},
      {"measurement": "EC50", "setting": "[14]", "result": "> 100", "unit": "µM"},
      {"measurement": "EC50", "setting": "Huh-7 [15]", "result": 19.7, "unit": "µM"},
      {"measurement": "EC50", "setting": "Yellow fever virus", "result": "> 100", "unit": "µM"},
      {"measurement": "CC50", "setting": "MDCK", "result": "> 100", "unit": "µM"},
      {"measurement": "EC50", "setting": "Measles morbillivirus", "result": "> 100", "unit": "µM"},
      {"measurement": "EC50", "setting": "[16]", "result": "> 100", "unit": "µM"},
      {"measurement": "CC50", "setting": "[17]", "result": "> 100", "unit": "µM"},
      {"measurement": "CC50", "setting": "KB", "result": "> 100", "unit": "µM"},
      {"measurement": "CC50", "setting": "SK-MEL-28", "result": "> 100", "unit": "µM"},
      {"measurement": "EC50", "setting": "Influenza A virus", "result": "> 100", "unit": "µM"},
      {"measurement": "EC50", "setting": "[18]", "result": "> 100", "unit": "µM"},
      {"measurement": "CC50", "setting": "Huh-7 [19]", "result": 49.6, "unit": "µM"}
    ]}
  ]
}
